Reference: ChEMBL document CHEMBL1137681, “Design, synthesis and characterization of N9/N7-substituted 6-aminopurines as VEGF-R and EGF-R inhibitors” (Eur J Med Chem, 2009)
Each block holds one compound with its values, some of them ahead of it. The source made the active and inactive calls. No cut-off for these calls is given here.

Columns and labels:
Angiopoietin-1 receptor = Angiopoietin-1 receptor (Homo sapiens, UniProt Q02763); test: Inhibition of TIE2 up to 100 uM
[1] = target: Vascular endothelial growth factor receptor 2 (Homo sapiens, UniProt P35968); test: Inhibition of VEGFR2 up to 100 uM
[2] = target: Receptor tyrosine-protein kinase erbB-2 (Homo sapiens, UniProt P04626); test: Inhibition of ERBB2 up to 100 uM
Summary of the method: (§1)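 Buffer: HEPES-NaOH pH 7.5, Mg2+/Mn2+, vanadate, DTT, PEG20000, 1% DMSO. Incubated 30 °C for 80 min, stopped with 2% H3PO4, washed, and scintillation-counted. IC50 from 10 concentrations in singlicate.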

[3] = target: Proto-oncogene tyrosine-protein kinase Src (Homo sapiens, UniProt P12931); test: Inhibition of SRC up to 100 uM
[4] = target: Epidermal growth factor receptor (Homo sapiens, UniProt P00533); test: Inhibition of EGFR up to 100 uM; summary of the method: as §1
[5] = target: Inhibitor of nuclear factor kappa-B kinase subunit beta (Homo sapiens) (UniProt O14920); test: Inhibition of IKKb at 10 uM
Aurora kinase B = Aurora kinase B (Homo sapiens, UniProt Q96GD4); test: Inhibition of Aurora B at 10 uM
[6] = Inhibition of PKBbeta S474D mutant at 10 uM
[7] = target: Dual specificity mitogen-activated protein kinase kinase 1 (Oryctolagus cuniculus) (UniProt P29678); test: Inhibition of rabbit MKK1 at 10 uM
[8] = system: Serine/threonine-protein kinase Sgk1 (Homo sapiens), O00141 [S422D]; test: Inhibition of SGK1 S422D mutant at 10 uM
[9] = target: Mitogen-activated protein kinase 3 (Homo sapiens) (UniProt P27361); test: Inhibition of human ERK1 at 10 uM
[10] = target: Casein kinase I isoform delta (Rattus norvegicus) (UniProt Q06486); test: Inhibition of rat CK1delta (1-294) at 10 uM
[11] = target: SRSF protein kinase 1 (Homo sapiens) (UniProt Q96SB4); test: Inhibition of SRPK1 at 10 uM
[12] = target: Serine/threonine-protein kinase pim-3 (Homo sapiens) (UniProt Q86V86); test: Inhibition of human PIM3 at 10 uM
[13] = target: Dual specificity tyrosine-phosphorylation-regulated kinase 3 (Homo sapiens) (UniProt O43781); test: Inhibition of human DYRK3 at 10 uM
[14] = target: Homeodomain-interacting protein kinase 3 (Homo sapiens) (UniProt Q9H422); test: Inhibition of human HIPK3 at 10 uM
[15] = target: Lymphokine-activated killer T-cell-originated protein kinase (Homo sapiens) (UniProt Q96KB5); test: Inhibition of PBK at 10 uM
Rattus norvegicus = species: Rattus norvegicus; test: Inhibition of rat AMPK at 10 uM
[16] = target: Serine/threonine-protein kinase pim-1 (Homo sapiens) (UniProt P11309); test: Inhibition of human PIM1 at 10 uM
[17] = target: Serine/threonine-protein kinase PLK1 (Homo sapiens) (UniProt P53350); test: Inhibition of human PLK1 at 10 uM
[18] = target: Calcium/calmodulin-dependent protein kinase kinase 1 (Homo sapiens) (UniProt Q8N5S9); test: Inhibition of human CAMKKalpha at 10 uM
[19] = target: Serine/threonine-protein kinase Nek7 (Homo sapiens) (UniProt Q8TDX7); test: Inhibition of NEK7 at 10 uM
[20] = target: Tyrosine-protein kinase Yes (Homo sapiens) (UniProt P07947); test: Inhibition of human YES1 at 10 uM
[21] = target: MAP kinase-activated protein kinase 3 (Homo sapiens) (UniProt Q16644); test: Inhibition of MAPKAP-K3 at 10 uM
[22] = target: Calcium/calmodulin-dependent protein kinase kinase 2 (Homo sapiens) (UniProt Q96RR4); test: Inhibition of human CAMKKbeta at 10 uM
[23] = target: Mitogen-activated protein kinase 10 (Homo sapiens) (UniProt P53779); test: Inhibition of JNK3alpha1 at 10 uM
[24] = target: Proto-oncogene tyrosine-protein kinase Src (Gallus gallus) (UniProt P00523); test: Inhibition of chick SRC at 10 uM
[25] = target: Myosin light chain kinase, smooth muscle (Homo sapiens) (UniProt Q15746); test: Inhibition of smMLCK at 10 uM
[26] = target: Serine/threonine-protein kinase Chk1 (Homo sapiens) (UniProt O14757); test: Inhibition of CHK1 at 10 uM
[27] = target: Glycogen synthase kinase-3 beta (Homo sapiens) (UniProt P49841); test: Inhibition of GSK3-beta at 10 uM
[28] = target: Proto-oncogene tyrosine-protein kinase LCK (Mus musculus) (UniProt P06240); test: Inhibition of mouse LCK at 10 uM
[29] = target: Fibroblast growth factor receptor 1 (Homo sapiens) (UniProt P11362); test: Inhibition of human FGFR1 at 10 uM
[30] = target: Serine/threonine-protein kinase TBK1 (Homo sapiens) (UniProt Q9UHD2); test: Inhibition of human TBK1 at 10 uM
[31] = target: Ribosomal protein S6 kinase alpha-5 (Homo sapiens) (UniProt O75582); test: Inhibition of MSK1 at 10 uM
[32] = target: Serine/threonine-protein kinase Chk2 (Homo sapiens) (UniProt O96017); test: Inhibition of CHK2 at 10 uM
[33] = target: Protein kinase C alpha type (Homo sapiens) (UniProt P17252); test: Inhibition of PKCalpha at 10 uM
[34] = target: Mitogen-activated protein kinase 1 (Mus musculus) (UniProt P63085); test: Inhibition of mouse MAPK2 at 10 uM
[35] = target: MAP/microtubule affinity-regulating kinase 3 (Homo sapiens) (UniProt P27448); test: Inhibition of human MARK3 at 10 uM
[36] = target: Insulin receptor-related protein (Homo sapiens) (UniProt P14616); test: Inhibition of human IRR at 10 uM
[37] = target: MAP kinase-activated protein kinase 2 (Homo sapiens) (UniProt P49137); test: Inhibition of MAPKAP-K2 (delta 1-45) at 10 uM
[38] = target: Aurora kinase C (Homo sapiens) (UniProt Q9UQB9); test: Inhibition of human aurora C at 10 uM
[39] = target: Insulin receptor-related protein (Homo sapiens) (UniProt P14616); test: Inhibition of IRR at 10 uM

Sequence of Insulin receptor-related protein (Homo sapiens) (P14616 27-742 limits assumed): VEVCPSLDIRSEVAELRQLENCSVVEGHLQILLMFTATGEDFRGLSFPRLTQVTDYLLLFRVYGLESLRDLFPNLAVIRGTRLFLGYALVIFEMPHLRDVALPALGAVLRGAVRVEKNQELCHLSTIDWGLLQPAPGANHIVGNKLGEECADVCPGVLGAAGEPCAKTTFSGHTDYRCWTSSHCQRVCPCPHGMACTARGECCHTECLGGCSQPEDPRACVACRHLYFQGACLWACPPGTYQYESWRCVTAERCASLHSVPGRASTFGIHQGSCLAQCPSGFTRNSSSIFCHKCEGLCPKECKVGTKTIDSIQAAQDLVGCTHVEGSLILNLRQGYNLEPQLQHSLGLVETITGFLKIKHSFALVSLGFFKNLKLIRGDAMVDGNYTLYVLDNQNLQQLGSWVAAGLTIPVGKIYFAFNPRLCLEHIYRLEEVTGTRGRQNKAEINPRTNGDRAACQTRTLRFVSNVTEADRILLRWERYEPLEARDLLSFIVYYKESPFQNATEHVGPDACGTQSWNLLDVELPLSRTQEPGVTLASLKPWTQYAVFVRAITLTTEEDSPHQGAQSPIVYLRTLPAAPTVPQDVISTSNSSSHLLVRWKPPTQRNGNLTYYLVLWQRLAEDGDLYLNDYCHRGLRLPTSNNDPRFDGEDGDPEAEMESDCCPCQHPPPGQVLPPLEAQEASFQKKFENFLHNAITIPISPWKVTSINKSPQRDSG
Sequence of Insulin receptor-related protein (Homo sapiens) (P14616 747-1297 limits assumed): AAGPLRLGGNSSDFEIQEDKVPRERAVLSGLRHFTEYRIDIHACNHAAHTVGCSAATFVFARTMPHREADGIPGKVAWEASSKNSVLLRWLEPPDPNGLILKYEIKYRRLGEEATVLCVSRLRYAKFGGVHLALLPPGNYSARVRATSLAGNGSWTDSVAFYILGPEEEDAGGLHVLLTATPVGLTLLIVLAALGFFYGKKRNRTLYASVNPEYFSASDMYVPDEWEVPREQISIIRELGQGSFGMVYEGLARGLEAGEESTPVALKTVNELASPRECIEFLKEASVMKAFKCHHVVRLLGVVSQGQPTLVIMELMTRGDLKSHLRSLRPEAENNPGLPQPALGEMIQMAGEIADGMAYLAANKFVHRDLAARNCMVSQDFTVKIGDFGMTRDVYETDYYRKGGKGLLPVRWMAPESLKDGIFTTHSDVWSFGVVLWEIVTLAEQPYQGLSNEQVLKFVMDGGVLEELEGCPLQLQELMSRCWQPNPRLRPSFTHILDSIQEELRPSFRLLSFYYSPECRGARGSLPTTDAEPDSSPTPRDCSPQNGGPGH
Sequence of Proto-oncogene tyrosine-protein kinase LCK (Mus musculus) (P06240 2-509 limits assumed): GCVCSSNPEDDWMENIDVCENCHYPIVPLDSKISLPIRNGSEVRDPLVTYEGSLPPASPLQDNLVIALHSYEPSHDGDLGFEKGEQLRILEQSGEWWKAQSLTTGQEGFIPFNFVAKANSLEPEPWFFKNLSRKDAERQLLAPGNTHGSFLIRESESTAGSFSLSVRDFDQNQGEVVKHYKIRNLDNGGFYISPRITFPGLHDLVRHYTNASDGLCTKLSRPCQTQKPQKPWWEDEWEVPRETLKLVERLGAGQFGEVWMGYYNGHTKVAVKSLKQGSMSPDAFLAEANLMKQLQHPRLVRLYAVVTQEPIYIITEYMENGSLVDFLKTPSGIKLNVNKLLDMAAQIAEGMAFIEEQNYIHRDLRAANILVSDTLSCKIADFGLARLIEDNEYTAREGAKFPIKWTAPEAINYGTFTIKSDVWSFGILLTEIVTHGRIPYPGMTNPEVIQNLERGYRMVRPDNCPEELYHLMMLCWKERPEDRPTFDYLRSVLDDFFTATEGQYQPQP
Sequence of Myosin light chain kinase, smooth muscle (Homo sapiens) (Q15746 whole entry): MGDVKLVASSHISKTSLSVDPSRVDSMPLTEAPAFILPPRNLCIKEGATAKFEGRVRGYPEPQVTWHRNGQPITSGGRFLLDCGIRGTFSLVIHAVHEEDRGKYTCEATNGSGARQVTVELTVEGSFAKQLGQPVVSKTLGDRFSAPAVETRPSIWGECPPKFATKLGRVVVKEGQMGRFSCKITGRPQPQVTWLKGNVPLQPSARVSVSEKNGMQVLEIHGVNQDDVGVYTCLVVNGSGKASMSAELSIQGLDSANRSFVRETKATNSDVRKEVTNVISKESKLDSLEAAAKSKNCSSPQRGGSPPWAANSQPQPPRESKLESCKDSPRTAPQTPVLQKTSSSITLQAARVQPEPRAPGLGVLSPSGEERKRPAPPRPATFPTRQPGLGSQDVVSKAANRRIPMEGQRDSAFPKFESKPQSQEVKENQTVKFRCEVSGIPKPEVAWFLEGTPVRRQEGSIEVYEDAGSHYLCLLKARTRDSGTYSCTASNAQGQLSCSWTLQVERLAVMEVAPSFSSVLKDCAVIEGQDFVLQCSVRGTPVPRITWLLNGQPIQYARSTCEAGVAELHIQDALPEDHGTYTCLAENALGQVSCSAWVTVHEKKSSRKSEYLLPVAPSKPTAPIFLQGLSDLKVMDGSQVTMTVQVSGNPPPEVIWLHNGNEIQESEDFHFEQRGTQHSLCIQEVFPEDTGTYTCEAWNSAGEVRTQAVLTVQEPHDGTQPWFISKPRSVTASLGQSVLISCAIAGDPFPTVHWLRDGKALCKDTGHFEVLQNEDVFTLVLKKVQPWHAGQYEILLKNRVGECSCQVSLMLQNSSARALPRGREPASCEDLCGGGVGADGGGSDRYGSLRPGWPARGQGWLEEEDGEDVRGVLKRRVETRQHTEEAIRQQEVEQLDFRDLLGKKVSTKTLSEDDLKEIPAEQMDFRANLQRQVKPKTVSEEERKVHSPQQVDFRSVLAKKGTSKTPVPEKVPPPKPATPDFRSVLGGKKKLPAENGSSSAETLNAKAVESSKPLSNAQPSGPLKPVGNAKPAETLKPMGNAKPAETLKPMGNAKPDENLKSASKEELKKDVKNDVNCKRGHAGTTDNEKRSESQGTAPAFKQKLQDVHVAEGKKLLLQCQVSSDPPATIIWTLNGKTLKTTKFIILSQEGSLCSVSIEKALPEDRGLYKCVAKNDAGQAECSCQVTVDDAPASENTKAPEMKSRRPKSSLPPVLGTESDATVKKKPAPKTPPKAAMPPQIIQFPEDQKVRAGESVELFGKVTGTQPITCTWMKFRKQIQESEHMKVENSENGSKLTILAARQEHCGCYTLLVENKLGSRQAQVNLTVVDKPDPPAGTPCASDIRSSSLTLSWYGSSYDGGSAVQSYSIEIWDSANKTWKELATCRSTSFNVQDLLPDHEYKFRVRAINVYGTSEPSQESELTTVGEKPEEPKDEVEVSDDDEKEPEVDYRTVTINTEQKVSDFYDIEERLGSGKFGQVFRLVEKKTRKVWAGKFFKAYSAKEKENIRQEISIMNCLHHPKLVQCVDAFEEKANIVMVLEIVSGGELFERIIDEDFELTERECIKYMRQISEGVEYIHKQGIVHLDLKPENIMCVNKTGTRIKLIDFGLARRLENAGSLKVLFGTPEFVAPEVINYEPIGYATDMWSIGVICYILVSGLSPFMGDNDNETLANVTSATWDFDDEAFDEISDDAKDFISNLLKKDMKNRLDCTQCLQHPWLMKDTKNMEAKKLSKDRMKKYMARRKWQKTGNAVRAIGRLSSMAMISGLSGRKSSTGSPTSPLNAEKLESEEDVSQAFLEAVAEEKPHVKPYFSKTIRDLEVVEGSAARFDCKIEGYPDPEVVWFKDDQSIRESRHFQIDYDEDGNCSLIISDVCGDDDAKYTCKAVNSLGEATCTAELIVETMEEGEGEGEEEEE
Sequence of Aurora kinase B (Q96GD4 whole entry): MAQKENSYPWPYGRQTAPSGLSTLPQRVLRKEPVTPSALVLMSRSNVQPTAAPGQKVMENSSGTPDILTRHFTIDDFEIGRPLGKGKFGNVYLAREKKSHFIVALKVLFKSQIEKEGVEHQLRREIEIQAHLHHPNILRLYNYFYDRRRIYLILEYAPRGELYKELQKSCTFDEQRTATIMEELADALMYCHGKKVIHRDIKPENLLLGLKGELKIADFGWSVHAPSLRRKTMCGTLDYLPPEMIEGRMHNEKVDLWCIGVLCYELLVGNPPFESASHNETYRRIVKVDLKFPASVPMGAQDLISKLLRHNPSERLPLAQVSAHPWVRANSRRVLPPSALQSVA
Sequence of Serine/threonine-protein kinase TBK1 (Homo sapiens) (Q9UHD2 whole entry): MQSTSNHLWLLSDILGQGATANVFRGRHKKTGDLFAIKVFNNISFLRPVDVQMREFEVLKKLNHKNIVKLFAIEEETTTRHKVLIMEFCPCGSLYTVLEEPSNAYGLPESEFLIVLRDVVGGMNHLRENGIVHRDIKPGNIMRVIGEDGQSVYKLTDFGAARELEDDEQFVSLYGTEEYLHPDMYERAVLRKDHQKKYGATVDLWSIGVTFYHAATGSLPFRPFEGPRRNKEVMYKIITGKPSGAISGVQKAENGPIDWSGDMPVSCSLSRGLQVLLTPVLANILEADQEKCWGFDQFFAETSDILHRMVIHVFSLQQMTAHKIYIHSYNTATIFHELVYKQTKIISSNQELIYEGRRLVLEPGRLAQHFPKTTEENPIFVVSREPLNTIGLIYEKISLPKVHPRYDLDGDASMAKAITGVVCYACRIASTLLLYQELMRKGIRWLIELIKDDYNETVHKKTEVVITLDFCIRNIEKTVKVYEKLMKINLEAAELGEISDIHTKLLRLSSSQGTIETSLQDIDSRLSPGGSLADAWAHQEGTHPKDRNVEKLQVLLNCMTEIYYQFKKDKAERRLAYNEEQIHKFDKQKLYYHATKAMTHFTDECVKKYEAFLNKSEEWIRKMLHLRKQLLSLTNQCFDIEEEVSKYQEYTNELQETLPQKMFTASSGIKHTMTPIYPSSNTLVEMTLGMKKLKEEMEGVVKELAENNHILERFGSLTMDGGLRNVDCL
Sequence of Serine/threonine-protein kinase Nek7 (Homo sapiens) (Q8TDX7 whole entry, looked up): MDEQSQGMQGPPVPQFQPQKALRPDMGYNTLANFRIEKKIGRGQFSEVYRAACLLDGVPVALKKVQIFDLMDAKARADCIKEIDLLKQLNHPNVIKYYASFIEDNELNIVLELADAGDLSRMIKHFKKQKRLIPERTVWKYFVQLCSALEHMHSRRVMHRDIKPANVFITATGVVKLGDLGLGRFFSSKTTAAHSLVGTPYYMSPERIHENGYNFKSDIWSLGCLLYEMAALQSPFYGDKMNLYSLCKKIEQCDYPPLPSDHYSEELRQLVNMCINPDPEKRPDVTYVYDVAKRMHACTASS

inhibition (Angiopoietin-1 receptor): inactive | inhibition [1]: inactive | inhibition [2]: inactive | inhibition [3]: inactive
Compound: Nc1ncnc2c1ncn2CC(=O)c1ccccc1

inhibition [4]: inactive
Compound: Nc1ncnc2ncn(CC(=O)c3ccccc3)c12

inhibition [5]: inactive | inhibition (Aurora kinase B): inactive | inhibition [6]: inactive | inhibition [7]: inactive | inhibition [8]: inactive | inhibition [9]: inactive | inhibition [10]: inactive | inhibition [11]: inactive | inhibition [12]: inactive | inhibition [13]: inactive | inhibition [14]: inactive | inhibition (Rattus norvegicus): inactive | inhibition [16]: inactive | inhibition [17]: inactive | inhibition [18]: inactive | inhibition [19]: inactive | inhibition [20]: inactive | inhibition [21]: inactive | inhibition [22]: inactive | inhibition [23]: inactive | inhibition [24]: inactive | inhibition [25]: inactive | inhibition [26]: inactive | inhibition [27]: inactive | inhibition [28]: inactive | inhibition [29]: inactive | inhibition [30]: inactive | inhibition [31]: inactive | inhibition [32]: inactive | inhibition [33]: inactive | inhibition [34]: inactive | inhibition [35]: inactive | inhibition [36]: inactive | inhibition [37]: inactive | inhibition [38]: inactive
Compound: Nc1ncnc2ncn(CC(=O)c3c[nH]c4ccccc34)c12
inhibition [15]: inactive

inhibition [39]: 51%
Compound: Nc1ncnc2c1ncn2CC(=O)c1c[nH]c2ccccc12
